Calls of active or inactive are those of the source. The rule behind the calls is not given here.
What was measured:
[1] = test system: Quadruplex DNA [UNDEFINED MUTATION]; assay: Binding affinity to telomeric Htg24 G-quadruplex DNA G3C mutant (unknown origin) assessed as negative fluorescence signal at 5 uM under pH condition 7.4 by fluorescence titration analysis; format: nucleic-acid assay; conditions: Homo sapiens
In short: (§1)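 Ligand held at 5 μM and mixed with each Htg24 point mutant in Tris-HCl buffer containing 60 mM KCl, pH 7.4. Fluorescence was read, and the signal change was computed as (F mutant − F wild type)/F wild type.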

Quadruplex DNA [2] = assay: Binding affinity to G4 quadruplex DNA in human HeLa cells assessed as BG4 foci formation at 10 to 20 uM; format: cell-based; conditions: dose 10-20 µM
[3] = test system: Quadruplex DNA [UNDEFINED MUTATION]; assay: Binding affinity to telomeric Htg24 G-quadruplex DNA G21A mutant (unknown origin) assessed as strong fluorescence signal at 5 uM under pH condition 7.4 by fluorescence titration analysis; format: nucleic-acid assay; conditions: Homo sapiens
In short: (§2)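 Ligand 5 μM mixed with wild-type or point-mutant Htg24 in Tris-HCl buffer with 60 mM KCl; signal change calculated as (F mutant − F wild type)/F wild type.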

[4] = test system: Quadruplex DNA [UNDEFINED MUTATION]; assay: Effect on confirmation of telomeric Htg24 G-quadruplex DNA T6G mutant (unknown origin) assessed as hybrid topology at 5 uM at pH 7.4 by circular dichroism analysis; format: nucleic-acid assay; conditions: Homo sapiens
In short: (§3)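 CD spectra recorded on G4-DNA and ligand, each at 5 μM, in 10 mM Tris-HCl, pH 7.4, with 60 mM KCl. Scan range 220–340 nm in a 1 mm quartz cuvette, 1 nm bandwidth and step, 0.5 s/point. Each spectrum is the average of three scans.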

[5] = test system: Quadruplex DNA [UNDEFINED MUTATION]; assay: Effect on confirmation of telomeric Htg24 G-quadruplex DNA G22A mutant (unknown origin) assessed as hybrid topology at 5 uM at pH 7.4 by circular dichroism analysis; format: nucleic-acid assay; conditions: Homo sapiens; in short: as §3
HeLa [6] = assay: Downregulation of hTERT mRNA expression in human HeLa cells at 5 to 20 uM by qRT-PCR analysis; format: functional, cell-based; conditions: dose 5-20 µM
In short: (§4)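 HeLa cells were treated with graded compound concentrations, then incubated 36 h. RNA was extracted with Trizol/chloroform, reverse transcribed and quantified by qRT-PCR. GAPDH served as internal control, with relative expression by the ΔΔCt method; three independent experiments, mean ± SD.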

MCF7 = assay: Antiproliferative activity against human MCF7 cells assessed as reduction in cell viability […] by MTT assay; format: functional, cell-based
Quadruplex DNA [7] = assay: Binding affinity to telomeric Htg24 G-quadruplex DNA (unknown origin) at pH 7.4 by fluorescence titration analysis; format: nucleic-acid assay
HeLa [8] = assay: Downregulation of hTERC mRNA expression in human HeLa cells at 5 to 20 uM by qRT-PCR analysis; format: functional, cell-based; conditions: dose 5-20 µM; in short: as §4
[9] = test system: Quadruplex DNA [UNDEFINED MUTATION]; assay: Binding affinity to telomeric Htg24 G-quadruplex DNA G15T mutant (unknown origin) assessed as fluorescence signal at 5 uM under pH condition 7.4 by fluorescence titration analysis; format: nucleic-acid assay; conditions: Homo sapiens
HeLa [10] = assay: Induction of cellular senescence in human HeLa cells assessed as positive SA-beta-Gal cells at 0.5 to 4 uM incubated for 18 days by inverted fluorescence microscopic analysis; format: functional, cell-based; conditions: dose 0.5-4 µM, time 18.0 day
In short: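 HeLa cells were exposed to compound for 18 days, with drug-containing medium replaced every three days. Cells were then fixed 15 min at room temperature and stained for β-galactosidase at 37 °C overnight. Stained cells were examined under an inverted microscope.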

[11] = test system: Quadruplex DNA [UNDEFINED MUTATION]; assay: Effect on confirmation of telomeric Htg24 G-quadruplex DNA A14G mutant (unknown origin) assessed as hybrid topology at 5 uM at pH 7.4 by circular dichroism analysis; format: nucleic-acid assay; conditions: Homo sapiens; in short: as §3
[12] = test system: Quadruplex DNA [UNDEFINED MUTATION]; assay: Binding affinity to telomeric Htg24 G-quadruplex DNA G17T mutant (unknown origin) assessed as negative fluorescence signal at 5 uM under pH condition 7.4 by fluorescence titration analysis; format: nucleic-acid assay; conditions: Homo sapiens; in short: as §2
[13] = test system: Quadruplex DNA [UNDEFINED MUTATION]; assay: Binding affinity to telomeric Htg24 G-quadruplex DNA G11A mutant (unknown origin) assessed as fluorescence signal at 5 uM under pH condition 7.4 by fluorescence titration analysis; format: nucleic-acid assay; conditions: Homo sapiens
Quadruplex DNA [14] = assay: Binding affinity to telomeric Htg22 G-quadruplex DNA (unknown origin) assessed as dissociation constant by isothermal titration calorimetric analysis; format: nucleic-acid assay
In short: (§5)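 ITC at 25 °C: DNA preannealed at 95 °C for 5 min, cooled and held at 4 °C overnight, in 25 mM KH2PO4, 60 mM KCl, pH 7.4, 0.5% DMSO. DNA 10 μM in cell, ligand 500 μM in syringe; 19 injections of 4 s, 150 s apart, 750 rpm stirring; blank heat subtracted before model fitting.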

Quadruplex DNA [15] = assay: Binding affinity to wild type telomeric Htg24 G-quadruplex DNA (unknown origin) assessed as antiparallel structure at 5 uM under pH condition 7.4 with 60 mM K+ ion by CD spectra analysis; format: nucleic-acid assay; in short: as §3
16HBE14o- = assay: Cytotoxicity against human 16HBE14o- cells assessed as cell viability incubated for 48 hrs by MTT assay; format: cell-based; conditions: 36 h, in the assay text read “36 hrs” for “48 hrs”
In short: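 Cells were plated and grown 48 h at 37 °C, 5% CO2, in DMEM with 10% FBS. They were then given graded ligand concentrations for 36 h and treated with MTT (5 mg/ml) for 4 h in the dark. Formazan was dissolved in DMSO and absorbance read at 577 nm. IC50 was taken from a sigmoidal dose–response fit; three independent experiments.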

Quadruplex DNA [16] = assay: Binding affinity to telomeric Htg24 G-quadruplex DNA (unknown origin) assessed as dissociation constant by isothermal titration calorimetric analysis; format: nucleic-acid assay; in short: as §5
[17] = test system: Quadruplex DNA [UNDEFINED MUTATION]; assay: Binding affinity to telomeric Htg24 G-quadruplex DNA G5C mutant (unknown origin) assessed as negative fluorescence signal at 5 uM under pH condition 7.4 by fluorescence titration analysis; format: nucleic-acid assay; conditions: Homo sapiens; in short: as §1
Quadruplex DNA [18] = assay: Binding affinity to telomeric Htg22 G-quadruplex DNA (unknown origin) assessed as fold increase in fluorescence signal at 5 uM under pH condition 7.4 by fluorescence method; format: nucleic-acid assay
In short: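 Ligand 5 μM with each nucleic acid at 15 μM in 10 mM Tris-HCl pH 7.4, 60 mM KCl; emission enhancement expressed as F/F0 against ligand without DNA.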

Quadruplex DNA [19] = assay: Binding affinity to telomeric Htg24 G-quadruplex DNA (unknown origin) at 5 uM at pH 7.4 by UV-spectrophotometric titration analysis; format: nucleic-acid assay
In short: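 UV-vis titration of ligand (5 μM) with Htg24 (0–15 μM) in 10 mM Tris-HCl pH 7.4 containing 60 mM KCl, added until saturation.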

HeLa [20] = assay: Effect on telomere length in human HeLa cells assessed as reduction of telomere length incubated for 18 days by qRT-PCR analysis; format: functional, cell-based; conditions: dose 0.5-4 µM, time 18.0 day
In short: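 HeLa cells were treated with graded compound concentrations (0–4 μM) for 18 days. Genomic DNA was isolated by proteinase K digestion and phenol/chloroform extraction. Relative telomere length was measured by qPCR against hRPLPO using the ΔΔCt method; three independent experiments.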

[21] = test system: Quadruplex DNA [UNDEFINED MUTATION]; assay: Binding affinity to telomeric Htg24 G-quadruplex DNA G21C mutant (unknown origin) assessed as strong fluorescence signal at 5 uM under pH condition 7.4 by fluorescence titration analysis; format: nucleic-acid assay; conditions: Homo sapiens; in short: as §2
[22] = test system: Quadruplex DNA [UNDEFINED MUTATION]; assay: Effect on confirmation of telomeric Htg24 G-quadruplex DNA A20G mutant (unknown origin) assessed as hybrid topology at 5 uM at pH 7.4 by circular dichroism analysis; format: nucleic-acid assay; conditions: Homo sapiens; in short: as §3
Quadruplex DNA [23] = assay: Binding affinity to c-myc promoter G-quadruplex DNA Pu27 (unknown origin) assessed as dissociation constant by isothermal titration calorimetric analysis; format: nucleic-acid assay; in short: as §5

With `CN(C)c1ccc(/C=C/c2cc(/C=C3\Sc4ccccc4N3CCCN3CCOCC3)c3ccccc3[n+]2C)cc1.[I-]` the Activity [1] was “Active”, the Activity (Quadruplex DNA [2]) was “Active” and the Activity [3] was “Active”. The Activity [4] was “Active”, the Activity [5] was “Active” and the Activity (HeLa [6]) was “Active”. The IC50 (MCF7) was 14.5 µM, the Activity (Quadruplex DNA [7]) was “Active” and the Activity (HeLa [8]) was “Active”. The Activity [9] was “inactive”, the Activity (HeLa [10]) was “Active” and the Activity [11] was “Active”. For the same molecule, the Activity [12] was “Active”, the Activity [13] was “inactive” and the Kd (Quadruplex DNA [14]) was 0.71 µM. The Activity (Quadruplex DNA [15]) was “Active”, the IC50 (16HBE14o-) was 52.3 µM and the Kd (Quadruplex DNA [16]) was 0.65 µM. For the same molecule, the Activity [17] was “Active”, the fold change (FC) (Quadruplex DNA [18]) was 120 and the Activity (Quadruplex DNA [19]) was “Active”. The Activity (HeLa [20]) was “Dose-Dependent Effect”, the Activity [21] was “Active” and the Activity [22] was “Active”. The Kd (Quadruplex DNA [23]) was 3.27 µM.
